These results are taken from ChEMBL document CHEMBL1156983, “Modulation of cell surface expression of nonactivated cholecystokinin receptors using bivalent ligand-induced internalization” (J Med Chem, 2010).

Active and inactive are the calls of the source. No cut-off for these calls is given here.

Holding throughout (assay type): cell-based
Test [1] concerns the target Mu-type opioid receptor (Homo sapiens) (UniProt P35372). Put plainly: Induction of receptor internalization in YC-tagged mu opioid receptor expressed in CHO cells at 4 degC. Conditions: TDE = time-dependent effect. A digest of the protocol: (§1)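 CHO cells stably coexpressing YN-tagged CCK2 and YC-tagged MOP receptors on coverslips, washed with PBS containing 0.08 mM CaCl2 and 0.1 mM MgCl2. Incubated with 100 nM ligand at 4 °C for 90 min, washed with ice-cold PBS, then moved to prewarmed 37 °C PBS for various times. Fixed in 2% paraformaldehyde; reconstituted YFP fluorescence imaged by epifluorescence microscopy.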

Test [2] has as its target T1, Gastrin/cholecystokinin type B receptor (Homo sapiens) (UniProt P32239).
T1 sequence (whole entry): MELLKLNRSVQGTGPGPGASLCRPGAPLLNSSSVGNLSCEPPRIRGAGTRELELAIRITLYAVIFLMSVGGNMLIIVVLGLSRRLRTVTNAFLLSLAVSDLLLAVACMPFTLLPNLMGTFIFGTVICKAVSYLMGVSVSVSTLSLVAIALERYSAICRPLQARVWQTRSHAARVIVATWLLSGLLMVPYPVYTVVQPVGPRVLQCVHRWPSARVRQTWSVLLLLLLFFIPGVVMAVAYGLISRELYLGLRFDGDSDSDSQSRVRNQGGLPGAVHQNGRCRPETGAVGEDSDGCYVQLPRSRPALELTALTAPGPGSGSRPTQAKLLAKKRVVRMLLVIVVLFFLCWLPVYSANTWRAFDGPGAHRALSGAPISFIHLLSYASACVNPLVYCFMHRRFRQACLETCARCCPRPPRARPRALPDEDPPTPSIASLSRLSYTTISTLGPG
Kind of test: Induction of receptor internalization in YN-tagged CCK2 receptor expressed in CHO cells at 4 degC. The essentials:
as §1

Test [3] concerns the target T1, Gastrin/cholecystokinin type B receptor (Homo sapiens). Kind of test: Induction of receptor internalization in YN-tagged CCK2 receptor expressed in CHO cells after 90 mins. The essentials: as §1
For test [4], the target named is Mu-type opioid receptor (Homo sapiens) (UniProt P35372). Put plainly: Induction of receptor internalization in YC-tagged mu opioid receptor expressed in CHO cells after 90 mins. The essentials: as §1
Test [5] shares this target. Kind of test: Induction of receptor internalization in YFP-tagged mu opioid receptor expressed in CHO cells. The essentials: (§2)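 CHO cells stably expressing YFP-tagged MOP or YFP-tagged CCK2 receptor on coverslips, washed in PBS with 0.08 mM CaCl2 and 0.1 mM MgCl2. Incubated with 100 nM ligand at 4 °C for 90 min, washed with ice-cold PBS, then warmed in 37 °C PBS for various times. Fixed with 2% paraformaldehyde; YFP localization imaged by epifluorescence.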

Test [6] addresses T1, Gastrin/cholecystokinin type B receptor (Homo sapiens). Kind of test: Induction of receptor internalization in YFP-tagged CCK2 receptor expressed in CHO cells. The essentials: as §2

Chain of Mu-type opioid receptor (Homo sapiens) (P35372 whole entry): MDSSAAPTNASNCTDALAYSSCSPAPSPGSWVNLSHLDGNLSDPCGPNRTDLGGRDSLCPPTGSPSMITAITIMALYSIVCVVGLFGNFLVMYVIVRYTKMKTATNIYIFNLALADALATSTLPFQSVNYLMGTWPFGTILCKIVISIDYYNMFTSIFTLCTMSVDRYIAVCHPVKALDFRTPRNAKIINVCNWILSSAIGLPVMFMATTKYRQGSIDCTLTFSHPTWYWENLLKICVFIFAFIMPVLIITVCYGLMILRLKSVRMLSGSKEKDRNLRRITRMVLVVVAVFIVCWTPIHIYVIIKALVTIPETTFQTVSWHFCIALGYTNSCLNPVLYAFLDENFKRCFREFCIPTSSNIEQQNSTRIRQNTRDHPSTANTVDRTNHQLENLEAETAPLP

For the compound `CN1C(=O)[C@H](NC(=O)Nc2cccc(OCCNC(=O)COCC(=O)NCCNC(=O)COCC(=O)N[C@H]3CC[C@@]4(O)C5Cc6ccc(O)c7c6[C@@]4(CCN5)[C@H]3O7)c2)N=C(c2ccccc2)c2ccccc21`, in test [1], the Activity entry was “tde”. Further, the result in test [2], in test [3] and in test [4] was Active.

As to `CN1C(=O)[C@H](NC(=O)Nc2cccc(OCCNC(=O)COCC(=O)NNC(=O)COCC(=O)N[C@H]3CC[C@@]4(O)C5Cc6ccc(O)c7c6[C@@]4(CCN5)[C@H]3O7)c2)N=C(c2ccccc2)c2ccccc21`, the Activity result in test [1] is “tde”. The outcome in test [2], in test [3] and in test [4] was Active.

`CN1C(=O)[C@H](NC(=O)Nc2cccc(OCCNC(=O)COCC(=O)N[C@H]3CC[C@@]4(O)C5Cc6ccc(O)c7c6[C@@]4(CCN5)[C@H]3O7)c2)N=C(c2ccccc2)c2ccccc21`: in test [4], the result was inactive.

Turning to `C[C@@H](NC(=O)[C@@H](N)Cc1ccc(O)cc1)C(=O)NCC(=O)N(C)[C@@H](Cc1ccccc1)C(=O)NCCO`, in test [5] (TDE = time-dependent effect), the Activity result was “tde”.

With `CNC(=O)COCC(=O)NCCCCNC(=O)COCC(=O)N[C@H]1CC[C@@]2(O)C3Cc4ccc(O)c5c4[C@@]2(CCN3C)[C@H]1O5`, the outcome in test [5] was Active. Moreover, the outcome in test [4] was inactive.

`Cc1cccc(NC(=O)N[C@@H]2N=C(c3ccccc3)c3ccccc3N(C)C2=O)c1`: in test [6], the outcome was inactive.

Turning to `CNC(=O)COCC(=O)NCCCCCCNC(=O)COCC(=O)NCCOc1cccc(NC(=O)N[C@@H]2N=C(c3ccccc3)c3ccccc3N(C)C2=O)c1`, the result in test [6] was Active. Further, the outcome in test [4] was inactive.

With `CN1C(=O)[C@H](NC(=O)Nc2cccc(OCCNC(=O)COCC(=O)NCCCCCCNC(=O)COCC(=O)N[C@H]3CC[C@@]4(O)C5Cc6ccc(O)c7c6[C@@]4(CCN5)[C@H]3O7)c2)N=C(c2ccccc2)c2ccccc21`, the Activity entry in test [1] was “tde”. In addition, the result in test [2], in test [3] and in test [4] was Active.
